# Screens from PubChem.
# Shown is part of a subset that was picked to be rich in hits.
# T cruzi growth-1: inhibitors of T. cruzi proliferation | T. cruzi beta-gal in NIH3T3, GalScreen luminescence, 90 h | inhibition, % at 8.34 µM | 77,000 compounds, 5.9% hits;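 active = mean inhibition above about 93%, with at least 55% of replicates each passing it, limit read from the data, passing the limit was not always enough; inconclusive = only one of those two conditions holds; inactive = neither condition holds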
# IDH1 mut inh: blocks human IDH1 R132H reductase activity. O75874. diaphorase/resazurin fluorescence, 60 min. inhibition, % at 10 µM. 70,000 compounds, 0.18% hits; in the data active = inhibition above about 34%; inconclusive = no clear call, values can overlap the other calls; inactive = below about 11%
# Target sequence (O75874 whole entry R132H): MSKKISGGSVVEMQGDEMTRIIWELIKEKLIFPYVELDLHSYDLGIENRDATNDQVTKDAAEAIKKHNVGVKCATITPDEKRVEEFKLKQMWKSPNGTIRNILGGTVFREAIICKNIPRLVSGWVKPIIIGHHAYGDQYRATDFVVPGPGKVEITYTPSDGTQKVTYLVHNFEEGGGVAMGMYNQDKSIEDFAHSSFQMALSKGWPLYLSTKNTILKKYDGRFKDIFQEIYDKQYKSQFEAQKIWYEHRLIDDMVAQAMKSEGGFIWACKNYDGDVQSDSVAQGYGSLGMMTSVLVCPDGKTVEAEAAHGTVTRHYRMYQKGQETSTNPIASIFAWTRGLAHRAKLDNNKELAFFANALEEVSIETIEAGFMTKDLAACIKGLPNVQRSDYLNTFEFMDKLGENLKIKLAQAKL
# GASC1 inh: inhibitors of human demethylase GASC-1 KDM4C | GST-KDM4C 2-372, H3K9me3 peptide, LANCE TR-FRET | inhibition, % at 12.5 µM | 96,000 compounds, 0.15% hits | AID 720574;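 active = mean replicate inhibition above about 25%, with at least 55% of replicates also reaching it, limit read from the data, passing the limit was not always enough; inconclusive = only one of those two conditions met; inactive = neither condition met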
#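 material = GST-tagged GASC-1 (JMJD2C) catalytic fragment, aa 2-372 | amount = enzyme final amount 10 nM | medium = HEPES buffer, pH 7.5, plus ascorbate | also added = H3K9me3 peptide substrate, Fe(II), 2-oxoglutarate | dosing = single dose | times = 30 min demethylation and 1 h detection at room temperature | detection = LANCE TR-FRET | read-out basis = Fall in 671/618 emission ratio as inhibition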
# T cruzi growth-2: blocks T. cruzi growth in NIH3T3 host cells. shares compounds with T cruzi growth-1. T. cruzi beta-gal in NIH3T3, GalScreen luminescence, 90 h. inhibition, % at 8.35 µM. 5,600 compounds, 72% hits. AID 651739;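 active = mean replicate inhibition above about 95% and at least 55% of replicates individually reaching it, limit read from the data; inconclusive = only one of the two criteria is met; inactive = neither criterion is met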
# T cruzi growth-3: inhibitors of T. cruzi proliferation | shares compounds with T cruzi growth-1 | T. cruzi beta-gal in NIH3T3, GalScreen luminescence, 90 h | inhibition, % at 2.09 µM | 5,600 compounds, 21% hits | AID 651740;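 active = mean inhibition above about 95%, with at least 55% of replicates also reaching it, limit read from the data; inconclusive = meets just one of the two conditions; inactive = meets neither condition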
# 3T3 cytotox: cytotoxicity in mouse NIH/3T3 fibroblasts; shares compounds with T cruzi growth-1; NIH/3T3 viability, CellTiter-Glo ATP luminescence, 90 h; cytotoxicity (signal decrease), % at 8.35 µM; 5,600 compounds, 14% hits; AID 651742;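 active = mean signal decrease across replicates above about 35% based on untreated-well scatter, with enough replicates individually passing, limit read from the data; inconclusive = no rule stated though some were filed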
# NIH3T3 tox 2: kills mouse NIH/3T3 fibroblasts | shares compounds with T cruzi growth-1 | NIH/3T3 viability, CellTiter-Glo ATP luminescence, 90 h | AID 651744 | 5,600 compounds, 56% hits | inhibition, % at 24.9 µM;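 active = mean loss of cell viability signal at or above a set limit, and enough replicates individually reaching it; inconclusive = meets only the mean limit or only the replicate share; inactive = meets neither condition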
# Numbers stand for hits; 0 = inactive; ? = inconclusive; - = no result shown.
SMILES,T cruzi growth-1,IDH1 mut inh,GASC1 inh,T cruzi growth-2,T cruzi growth-3,3T3 cytotox,NIH3T3 tox 2
C/C1=C/[C@@H](C)C/C=C/[C@H]2[C@@H]3O[C@]3(C)[C@@H](C)[C@H]3[C@H](Cc4c[nH]c5ccccc45)NC(=O)[C@]32C(=O)/C=C\C(=O)[C@@H]1O,-,0,-,-,-,-,-
O=C(Cc1cccnc1)N1CCCCN2[C@H](CO)[C@@H](c3ccc(C#CC4CC4)cc3)[C@@H]2C1,0,-,-,-,-,-,-
O=C(Cc1cccnc1)N1CCCCN2[C@H](C1)[C@H](c1ccc(C#CC3CCCC3)cc1)[C@@H]2CO,103.7,-,0,0,0,0,96.7
Oc1ccc2c3c1OC1c4[nH]c5c(c4CC4(O)C(C2)N(CC2CC2)CCC314)CC1(O)C2Cc3ccc(O)c4c3C1(CCN2CC1CC1)C5O4 (configuration not stated),-,0,-,-,-,-,-
O=C(Cc1ccccn1)N1CCCCN2[C@H](C1)[C@H](c1ccc(-c3ccc(F)cc3)cc1)[C@@H]2CO,0,-,0,-,-,-,-
Brc1cccc(CN2CCN(Cc3cccc(Br)c3)CC2)c1,-,0,-,-,-,-,-
Cc1ccccc1-c1ccc([C@@H]2[C@H](CO)N3CCCCN(C(=O)Cc4ccccn4)C[C@@H]23)cc1,?,-,0,0,0,0,65
O=C(Cc1ccccn1)N1CCCCN2[C@H](CO)[C@@H](c3ccc(-c4ccccc4F)cc3)[C@@H]2C1,0,-,0,-,-,-,-
O=C(Cc1ccccn1)N1CCCCN2[C@H](C1)[C@@H](c1ccc(-c3ccc(F)cc3)cc1)[C@@H]2CO,0,-,0,-,-,-,-
O=C(Cc1cccnc1)N1CCCCN2[C@@H](CO)[C@@H](c3ccc(C#CC4CCCC4)cc3)[C@@H]2C1,104.7,-,0,?,0,0,102.5
O=C1CCC2(O)C3Cc4ccc(O)c5c4C2(CCN3CC2CC2)C1O5 (configuration not stated),-,0,-,-,-,-,-
NCC(=O)Nc1ccc(Br)cc1C(=O)c1ccccc1,-,0,-,-,-,-,-
O=C(Cc1ccncc1)N1CCCCN2[C@H](CO)[C@H](c3ccc(C#CC4(O)CCCC4)cc3)[C@@H]2C1,0,-,0,-,-,-,-
O=C(Cc1ccccn1)N1CCCCN2[C@@H](CO)[C@H](c3ccc(-c4ccc(F)cc4)cc3)[C@@H]2C1,101,-,0,?,0,0,34
CC(C)(C)c1cc(C=C(C#N)C#N)cc(Br)c1O,-,0,-,-,-,-,-
COc1ccc(-c2ccc([C@H]3[C@@H](CO)N4CCCCN(C(=O)Cc5ccccc5)C[C@H]34)cc2)cc1,0,-,0,-,-,-,-
CC1=CC(=O)C2=C(C)C[C@H](O)[C@@H]3[C@H](OC(=O)[C@@H]3C)[C@@H]12,-,0,-,-,-,-,-
COC1=CC(=O)O[C@@H](CCc2ccccc2)C1,-,0,-,-,-,-,-
COc1ccc(C#Cc2ccc([C@H]3[C@@H](CO)N4CCCCN(C(=O)Cc5ccncc5)C[C@H]34)cc2)cc1,109,-,0,108,0,0,106
COc1ccc(C#Cc2ccc([C@@H]3[C@H]4CN(C(=O)Cc5ccncc5)CCCCN4[C@H]3CO)cc2)cc1,106,-,0,0,0,0,100
O=C(Cc1cccnc1)N1CCCCN2[C@H](CO)[C@H](c3ccc(C#CC4(O)CCCC4)cc3)[C@@H]2C1,0,-,0,-,-,-,-
O=C(Cn1cc(C(=O)c2ccccc2)c2ccccc21)Nc1ccc(F)cc1,-,0,-,-,-,-,-
O=c1c2ccccc2nc(CSc2ncnc3ccccc23)n1-c1ccccc1F,-,0,-,-,-,-,-
O=C(Cc1ccccn1)N1CCCCN2[C@@H](CO)[C@@H](c3ccc(-c4ccc(F)cc4)cc3)[C@@H]2C1,?,-,0,0,0,0,41
O=C(Cc1cccnc1)N1CCCCN2[C@@H](CO)[C@H](c3ccc(C#CC4(O)CCCC4)cc3)[C@@H]2C1,0,-,0,-,-,-,-
Cc1ccccc1-c1ccc([C@H]2[C@@H](CO)N3CCCCN(C(=O)Cc4ccccn4)C[C@H]23)cc1,0,-,0,-,-,-,-
O=C(Cc1cccnc1)N1CCCCN2[C@H](C1)[C@@H](c1ccc(C#CC3CC3)cc1)[C@@H]2CO,0,-,-,-,-,-,-
COc1ccc(-c2ccc([C@@H]3[C@H](CO)N4CCCCN(C(=O)Cc5ccncc5)C[C@@H]34)cc2)cc1,99,-,0,98,0,0,29
O=C(Cc1cccnc1)N1CCCCN2[C@@H](CO)[C@H](c3ccc(C#CC4CC4)cc3)[C@@H]2C1,108.5,-,-,99.5,0,0,0
